Source: PubChem (Sanford-Burnham Center for Chemical Genomics)
The list is not random: actives were taken first. Their share in the collection is about 1.5%.
PPC-1+TRAIL kill: PPC-1 cancer cell killing with TRAIL present; cell killing (% activity), % at 4 µM or 5 µM; AID 1443; PPC-1 cells + TRAIL, ATPLite viability luminescence; 0.41% of 220,000 active;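 active = cell killing above 50% in the first pass at 4 µM, then a duplicate retest at 5 µM averaging 50% or more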;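 note: plate controls were cells with TRAIL plus DMSO for no effect and medium-only wells lacking cells for full effect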
FLuc stim CS: firefly luciferase counter-screen for stimulation assays; ATPlite luciferase biochemical, luminescence, 10 min; 0 = ATP-free wells, 1 = DMSO control; activation factor at 10 µM; 200,000 tested, under 10 active; AID 1027;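 active = luciferase activation factor, scaled between plate controls, of at least 2 with compound at 10 µM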
Target sequence (P08659 whole entry, looked up): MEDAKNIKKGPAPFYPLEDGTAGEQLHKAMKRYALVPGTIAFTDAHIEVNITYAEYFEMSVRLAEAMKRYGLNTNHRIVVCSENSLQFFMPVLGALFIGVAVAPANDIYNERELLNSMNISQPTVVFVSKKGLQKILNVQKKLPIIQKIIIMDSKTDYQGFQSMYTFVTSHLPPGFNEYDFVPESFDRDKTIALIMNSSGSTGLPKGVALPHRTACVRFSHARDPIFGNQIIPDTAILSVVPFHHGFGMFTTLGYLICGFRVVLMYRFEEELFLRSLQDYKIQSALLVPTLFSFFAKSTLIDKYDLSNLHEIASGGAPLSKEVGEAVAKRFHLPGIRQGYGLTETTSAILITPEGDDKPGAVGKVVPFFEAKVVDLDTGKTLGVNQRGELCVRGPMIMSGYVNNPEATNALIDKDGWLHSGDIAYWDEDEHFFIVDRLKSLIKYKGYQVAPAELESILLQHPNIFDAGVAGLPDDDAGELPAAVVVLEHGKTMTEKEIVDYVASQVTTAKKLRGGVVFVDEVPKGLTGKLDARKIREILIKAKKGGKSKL
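Material: Luciferase/luciferin reagent mix; Doses: test compounds dosed from 2 mM stocks in 100% DMSO; Schedule: 10 min incubation after luciferase reagent addition, room temperature; Measured by: luminescence from luciferase reaction; Read-out: luminescence gain marking luciferase activators.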
C8 TRAIL sens: sensitizes caspase-8 expressing cells to TRAIL; NB7+C8 cells + TRAIL, ATPlite viability luminescence; inhibition (viability loss, TRAIL sensitization), % at 10 µM; 1% of 360,000 active; AID 624354;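 active = compounds causing at least 50% loss of cell viability in the single-dose screen, relative to plate controls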
FLuc inhib CS: Photinus pyralis luciferase inhibition counter-screen | ATPLite firefly luciferase biochemical luminescence, 10 min | AID 1006 | inhibition, % at 10 µM | 1.5% of 200,000 active;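 active = inhibition above about 50% when tested at 10 µM, limit read from the data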
Active calls of the source: *; / = not tested or not shown.

SMILES | PPC-1+TRAIL kill | FLuc stim CS | C8 TRAIL sens | FLuc inhib CS
COCCN(CCOC)Cc1cc(=O)oc2cc(C)ccc12 | / | / | 4 | /
O=C(N/N=C/c1ccccn1)c1ccccc1 | -5 | 0.4 | 39 | 56*
COc1ccc(-c2nnnn2C(C)C)cc1S(=O)(=O)Nc1ccccc1 | -9 | / | -13 | /
O=C(/C=C/c1ccc(Cl)cc1Cl)Nc1cccc(S(=O)(=O)NC2=NCCCCC2)c1 | 18 | 0.4 | 25 | 55*
C/C(=N\NC(=O)c1c(Br)c(C)nn1C)c1cccc(NC(=O)c2ccccc2F)c1 | -27 | 1 | 10 | 5
Cc1cc(N/N=C/c2ccccc2F)nc(NCc2ccccc2)n1 | 19 | / | 13 | /
O=C(NCCCc1ccccc1)c1cccc(Br)c1 | / | / | 0 | /
Cc1cc(C(=O)NCc2cccs2)c(C)o1 | 19 | 1.1 | -5 | -8
COc1ccc2nc(/N=C/c3c(C)[nH]n(-c4ccc(C)cc4)c3=O)sc2c1 | 17 | 0.4 | 19 | 59*
CCC(C(=O)N/N=C/c1cccnc1)c1ccccc1 (centres undefined) | / | / | -2 | /
COC(=O)CSc1ccc(-c2nc3ccc(C)cc3[nH]2)cn1 | 24 | 0.4 | 10 | 61*
Cc1ccc(C(=O)/C=C\Nc2ccc(C)c(C)c2)cc1 | 31 | 0.7 | 31 | 29
CN(CC(=O)Nc1c(Cl)cccc1Cl)C(=O)c1n[nH]c2ccccc12 | / | / | -9 | /
COc1ccc(-c2cc(C(=O)Nc3ccc(C)c(C)c3)no2)cc1 | / | / | -1 | /
FC(F)(F)c1ccc(-c2nc3ccccc3s2)cc1 | / | / | -14 | /
COc1ccc(O)c(/C=N/NC(=S)Nc2cccnc2)c1 | 48 | 0.6 | 65* | 36
Cc1cc(-c2nc3ccccc3s2)ccc1N | / | / | 72* | /
S=c1nc[nH]c2c1ncn2C1CCCO1 (centres undefined) | 31 | / | 73* | /
O=C(CCS(=O)(=O)c1ccc(Br)cc1)Nc1ccccn1 | 66* | 1.1 | -1 | -7
CC1CCCCC12NC(=O)N(CC(=O)OCc1ccc(Br)cc1)C2=O (centres undefined) | / | / | 0 | /
O=C(NNC(=S)Nc1ccc(Br)cc1)c1cccnc1 | / | / | 3 | /
Cc1cc([N+](=O)[O-])cc2c1NC(=O)C2(O)N1CCCCCC1 (centres undefined) | 16 | 1 | 7 | -1
CC1CC(C)(C)Nc2ccc(OC(=O)c3ccco3)cc21 (centres undefined) | 12 | 0.4 | 34 | 60*
CC(C)(C)OC(=O)NCc1ccc(NC(=O)c2nc[nH]c2C(=O)N[C@@H](Cc2ccccc2)C(=O)OCc2ccccc2)cc1 | -4 | / | 83* | /
Cc1ccnc(NC(=O)CCC(=O)N(CC(=O)NCc2ccc(F)cc2)Cc2ccco2)c1 | / | / | -6 | /
SMILES | PPC-1+TRAIL kill | FLuc stim CS | C8 TRAIL sens | FLuc inhib CS
CC(NS(C)(=O)=O)C(c1cccs1)N1CCN(Cc2ccccc2)CC1 (centres undefined) | 29 | 1 | 0 | -3
O=C(O)c1cc(N/N=C/c2ccc3c(c2)OCCO3)ccc1Cl | 6 | 0.4 | -13 | 56*
CN(CC(=O)Nc1cccc(F)c1)C(=O)c1ccc2c(c1)NC(=O)CS2 | / | / | 12 | /
COc1ccc(-c2cc3cccc(OC)c3oc2=O)cc1 | / | / | 78* | /
Cc1nn(-c2ccccc2Cl)c(Cl)c1/C=N/Nc1cccc(C(=O)O)c1 | 40 | 0.1 | 78* | 90*
O=C(Nc1ccc(C(=O)N2CCCC2)cc1)c1cc(F)c(F)cc1Cl | / | / | -4 | /
C#CCOCCOCCOCCNc1nc(N2CCN(C(=O)CCCCCCCCCCNC(=O)[C@H](CCC(=O)O)n3cc(CCCCCN)nn3)CC2)nc(N2CCN(C(=O)CCCCCCCCCCNC(=O)[C@@H]([C@H](C)O)n3cc(C)nn3)CC2)n1 | / | / | -7 | /
CCCCCCCCCCCCCCCC[N+](C)(C)Cc1ccc(F)cc1 | / | / | 54* | /
O=C(Nc1ccccn1)c1ccc(C(=O)c2ccccc2)cc1 | / | / | 20 | /
O=C(Nc1ccc(NC(=O)c2ccccc2F)cc1)c1cccs1 | / | / | 23 | /
O=C(NCCN1CCOCC1)c1ccc2c(c1)N(Cc1ccccc1)CCS2 | -1 | 1.1 | -9 | -9
CCCCCCCCCCCCCCC(O)C[N+](C)(CCO)CCO (centres undefined) | / | / | 88* | /
CCOC(=O)N1CCC(NC(=O)CS(=O)(=O)Cc2nc(-c3cccc(OC)c3)oc2C)CC1 | -13 | 1.1 | -15 | -7
Cc1ccc(-n2c(C)cc(C3=NNC(=NC4CC4)SC3)c2C)cc1C | 23 | 0.4 | 64* | 63*
CCOC(=O)c1sc(NC(=O)Nc2ccccc2F)nc1C | 54* | 0.2 | 77* | 84*
N#CC1(NC(=O)Cn2ncc(Cl)c(Cl)c2=O)CCCCC1 | / | / | 93* | /
Cc1ccc(S(=O)(=O)NCCc2cc3ccc(C)cc3[nH]c2=O)cc1 | / | / | 12 | /
CC(=O)n1cc(N(C(=O)CCl)c2ccc(C)cc2)c2ccccc21 | 38 | / | 95* | /
CC1OC2CC(=O)OC2C2=C1C(=O)c1c(O)cccc1C2=O (centres undefined) | / | / | 94* | /
O=C(N/N=C/c1ccc2c(c1)OCO2)c1cccs1 | 29 | 0.2 | 41 | 75*
COc1ccc(CCNC(=O)C2CCN(Cc3nc(-c4cccc(Cl)c4)oc3C)CC2)cc1OC | 18 | 1.1 | 54* | -8
COc1cccc(/C=N/NC(=O)Cn2nc(C)c([N+](=O)[O-])c2C)c1O | 18 | 1.1 | 48 | -8
NC(=S)n1[nH]c(-c2ccc([N+](=O)[O-])cc2)c(N=Nc2cccc([N+](=O)[O-])c2)c1=O | 2 | 1 | 53* | -2
Cc1cc(NS(=O)(=O)c2ccc(NS(=O)(=O)c3ccc(CC(C)C)cc3)cc2)nc(C)n1 | 8 | 1 | -1 | -1
CCCCN(C)C(=O)c1ccc(Nc2nc(C(N)Cc3ccc(C(F)(F)F)cc3)cs2)nc1 (centres undefined) | / | / | 77* | /
SMILES | PPC-1+TRAIL kill | FLuc stim CS | C8 TRAIL sens | FLuc inhib CS
CCOC(=O)c1cnc2nc(C)nn2c1N | 4 | 1 | 2 | -3
O=c1[nH]cnc2scc(C3COc4ccccc4O3)c12 (centres undefined) | 10 | 1 | -7 | 2
O=C(Nc1nc2c(F)cc(F)cc2s1)c1ccccn1 | 35 | 0.3 | 71* | 66*
Cc1cc(C)c(NC(=O)CN(C2CCCCC2)C2CCCCC2)c(C)c1 | 5 | 1 | 1 | -2
COc1ccc(C=C2C=C(C(C)(C)C)C(=O)C(C(C)(C)C)=C2)cc1OC | / | / | 87* | /
Cc1ccc(C(O)(C(=O)NN(C(=O)c2ccccc2)c2ccccc2)c2ccc(C)cc2)cc1 | 5 | 1 | -7 | 0
Cc1ccc(CNc2nc3ccccc3n2C)cc1 | / | / | 58* | /
CC(=O)Nc1ccc(NC(=O)C2(C)Cc3c(-c4ccccc4)ccnc3O2)cc1 (centres undefined) | / | / | 4 | /
CC(=O)N1c2ccc(S(=O)(=O)N3CCCC(C(=O)Nc4cc(C)cc(C)c4)C3)cc2CC1C (centres undefined) | / | / | -12 | /
C#CC(=O)CC1(CN(Cc2ccccc2)C(=O)OC(C)(C)C)CCCCC1 | / | / | 94* | /
COc1cc(C2C(C#N)=C(N)Oc3c2ccc2ccccc32)ccc1OCC(=O)Nc1cccc(C)c1 (centres undefined) | 19 | 1 | 16 | -1
CCCCC1(CO)C(=O)N(c2ccccc2)N(c2ccccc2)C1=O | -14 | / | -6 | /
CC(=O)N1CCN(c2ccc(NC(=O)c3ccc([N+](=O)[O-])o3)cc2Cl)CC1 | / | / | 30 | /
Cc1ccc(NC(=O)c2ccc(C)cc2)cc1 | / | / | 73* | /
Cc1ccc(C(=O)Nc2sc3c(c2C(=O)O)CCCCC3)o1 | 34 | 0.1 | 27 | 86*
Cc1ccc(C(=O)Nc2ccc3c(c2)nc2n3CCSC2)cc1 | 45 | 0.4 | 22 | 62*
